System: not listed separately
Assay: Metabolic stability in human hepatocytes at 22 uM after 44 hrs
Type: ADME, cell-based, Hepatocyte
Details: not given

| Compound | Stability |
| --- | --- |
| Cc1c(Oc2cnc(C(=O)N3CC(O)(C4CC4)C3)cn2)ccc2c1B(O)OC2 | Stable |
| CCC1(O)CN(C(=O)c2cnc(Oc3ccc4c(c3C)B(O)OC4)cn2)C1 | Stable |

System: not listed separately
Assay: Metabolic stability in rat hepatocytes at 22 uM after 44 hrs
Type: ADME, cell-based, Hepatocyte
Details: not given

| Compound | Stability |
| --- | --- |
| Cc1c(Oc2cnc(C(=O)N3CC(O)(C4CC4)C3)cn2)ccc2c1B(O)OC2 | Stable |
| CCC1(O)CN(C(=O)c2cnc(Oc3ccc4c(c3C)B(O)OC4)cn2)C1 | Stable |

System: Plasmodium berghei
Assay: Antimalarial activity against Plasmodium berghei infected in Swiss Webster mouse assessed as mouse survival rate at 200 mg/kg administered once daily via oral gavage for 4 consecutive days beginning 1 hr after infection measured on day 4 post infection relative to control
Type: functional
Details: not given
Method in brief: (§1)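 P. berghei-infected erythrocytes taken from a previously infected mouse were injected intraperitoneally. Oral dosing, once daily for 4 consecutive days, began 1 h after infection, in polyethylene glycol 300/propylene glycol/water (55/25/20 by weight). Chloroquine at 30 mg/kg was the positive control, with a vehicle-only group. Percent survival was recorded daily from day 4 to day 20.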

| Compound | survival at 200 mg/kg [%] |
| --- | --- |
| CCC1(O)CN(C(=O)c2cnc(Oc3ccc4c(c3C)B(O)OC4)cn2)C1 | 100 |

System: Plasmodium berghei
Assay: Antimalarial activity against Plasmodium berghei infected in Swiss Webster mouse assessed as mouse survival rate at 100 mg/kg administered once daily via oral gavage for 4 consecutive days beginning 1 hr after infection measured on day 4 post infection relative to control
Type: functional
Details: not given
Method in brief: (§2)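 Mice given an intraperitoneal injection of P. berghei-infected erythrocytes taken from a previously infected animal. Oral dosing once daily for 4 consecutive days, starting 1 h after infection. Vehicle: polyethylene glycol 300/propylene glycol/water (weight ratio 55/25/20). Percent survival recorded daily from day 4 to day 20. Chloroquine 30 mg/kg and vehicle-only groups served as controls.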

| Compound | survival at 100 mg/kg [%] |
| --- | --- |
| Cc1c(Oc2cnc(C(=O)N3CC(O)(C4CC4)C3)cn2)ccc2c1B(O)OC2 | 100 |
| CCC1(O)CN(C(=O)c2cnc(Oc3ccc4c(c3C)B(O)OC4)cn2)C1 | 100 |

System: Plasmodium berghei
Assay: Antimalarial activity against Plasmodium berghei infected in Swiss Webster mouse assessed as mouse survival rate at 3.7 mg/kg administered once daily via oral gavage for 4 consecutive days beginning 1 hr after infection measured on day 4 post infection relative to control
Type: functional
Details: not given
Method in brief: as §1

| Compound | survival at 3.7 mg/kg [%] |
| --- | --- |
| Cc1c(Oc2cnc(C(=O)N3CC(O)(C4CC4)C3)cn2)ccc2c1B(O)OC2 | 100 |
| CCC1(O)CN(C(=O)c2cnc(Oc3ccc4c(c3C)B(O)OC4)cn2)C1 | 100 |

System: Plasmodium berghei
Assay: Antimalarial activity against Plasmodium berghei infected in Swiss Webster mouse assessed as mouse survival rate at 33 mg/kg administered once daily via oral gavage for 4 consecutive days beginning 1 hr after infection measured on day 5 post infection relative to control
Type: functional
Details: not given
Method in brief: as §1

| Compound | survival at 33 mg/kg [%] |
| --- | --- |
| Cc1c(Oc2cnc(C(=O)N3CC(O)(C4CC4)C3)cn2)ccc2c1B(O)OC2 | 100 |
| CCC1(O)CN(C(=O)c2cnc(Oc3ccc4c(c3C)B(O)OC4)cn2)C1 | 100 |

System: Plasmodium berghei
Assay: Antimalarial activity against Plasmodium berghei infected in Swiss Webster mouse assessed as mouse survival rate at 1.2 mg/kg administered once daily via oral gavage for 4 consecutive days beginning 1 hr after infection measured on day 5 post infection relative to control
Type: functional
Details: not given
Method in brief: as §2

| Compound | survival at 1.2 mg/kg [%] |
| --- | --- |
| Cc1c(Oc2cnc(C(=O)N3CC(O)(C4CC4)C3)cn2)ccc2c1B(O)OC2 | 100 |
| CCC1(O)CN(C(=O)c2cnc(Oc3ccc4c(c3C)B(O)OC4)cn2)C1 | 100 |

System: Plasmodium berghei
Assay: Antimalarial activity against Plasmodium berghei infected in Swiss Webster mouse assessed as mouse survival rate at 33 mg/kg administered once daily via oral gavage for 4 consecutive days beginning 1 hr after infection measured on day 6 post infection relative to control
Type: functional
Details: not given
Method in brief: as §1

| Compound | survival at 33 mg/kg [%] |
| --- | --- |
| Cc1c(Oc2cnc(C(=O)N3CC(O)(C4CC4)C3)cn2)ccc2c1B(O)OC2 | 100 |
| CCC1(O)CN(C(=O)c2cnc(Oc3ccc4c(c3C)B(O)OC4)cn2)C1 | 100 |

System: Plasmodium berghei
Assay: Antimalarial activity against Plasmodium berghei infected in Swiss Webster mouse assessed as mouse survival rate at 11 mg/kg administered once daily via oral gavage for 4 consecutive days beginning 1 hr after infection measured on day 6 post infection relative to control
Type: functional
Details: not given
Method in brief: as §1

| Compound | survival at 11 mg/kg [%] |
| --- | --- |
| Cc1c(Oc2cnc(C(=O)N3CC(O)(C4CC4)C3)cn2)ccc2c1B(O)OC2 | 100 |
| CCC1(O)CN(C(=O)c2cnc(Oc3ccc4c(c3C)B(O)OC4)cn2)C1 | 100 |

System: Plasmodium berghei
Assay: Antimalarial activity against Plasmodium berghei infected in Swiss Webster mouse assessed as mouse survival rate at 0.1 mg/kg administered once daily via oral gavage for 4 consecutive days beginning 1 hr after infection measured on day 6 post infection relative to control
Type: functional
Details: not given
Method in brief: as §2

| Compound | survival at 0.1 mg/kg [%] |
| --- | --- |
| Cc1c(Oc2cnc(C(=O)N3CC(O)(C4CC4)C3)cn2)ccc2c1B(O)OC2 | 100 |
| CCC1(O)CN(C(=O)c2cnc(Oc3ccc4c(c3C)B(O)OC4)cn2)C1 | 100 |

System: Plasmodium berghei
Assay: Antimalarial activity against Plasmodium berghei infected in Swiss Webster mouse assessed as mouse survival rate at 100 mg/kg administered once daily via oral gavage for 4 consecutive days beginning 1 hr after infection measured on day 7 post infection relative to control
Type: functional
Details: not given
Method in brief: as §2

| Compound | survival at 100 mg/kg [%] |
| --- | --- |
| Cc1c(Oc2cnc(C(=O)N3CC(O)(C4CC4)C3)cn2)ccc2c1B(O)OC2 | 100 |
| CCC1(O)CN(C(=O)c2cnc(Oc3ccc4c(c3C)B(O)OC4)cn2)C1 | 100 |

System: Plasmodium berghei
Assay: Antimalarial activity against Plasmodium berghei infected in Swiss Webster mouse assessed as mouse survival rate at 33 mg/kg administered once daily via oral gavage for 4 consecutive days beginning 1 hr after infection measured on day 7 post infection relative to control
Type: functional
Details: not given
Method in brief: as §1

| Compound | survival at 33 mg/kg [%] |
| --- | --- |
| Cc1c(Oc2cnc(C(=O)N3CC(O)(C4CC4)C3)cn2)ccc2c1B(O)OC2 | 100 |
| CCC1(O)CN(C(=O)c2cnc(Oc3ccc4c(c3C)B(O)OC4)cn2)C1 | 100 |

System: Plasmodium berghei
Assay: Antimalarial activity against Plasmodium berghei infected in Swiss Webster mouse assessed as mouse survival rate at 1.2 mg/kg administered once daily via oral gavage for 4 consecutive days beginning 1 hr after infection measured on day 7 post infection relative to control
Type: functional
Details: not given
Method in brief: as §2

| Compound | survival at 1.2 mg/kg [%] |
| --- | --- |
| Cc1c(Oc2cnc(C(=O)N3CC(O)(C4CC4)C3)cn2)ccc2c1B(O)OC2 | 0 |
| CCC1(O)CN(C(=O)c2cnc(Oc3ccc4c(c3C)B(O)OC4)cn2)C1 | 0 |

System: Plasmodium berghei
Assay: Antimalarial activity against Plasmodium berghei infected in Swiss Webster mouse assessed as mouse survival rate at 11 mg/kg administered once daily via oral gavage for 4 consecutive days beginning 1 hr after infection measured on day 8 post infection relative to control
Type: functional
Details: not given
Method in brief: as §1

| Compound | survival at 11 mg/kg [%] |
| --- | --- |
| CCC1(O)CN(C(=O)c2cnc(Oc3ccc4c(c3C)B(O)OC4)cn2)C1 | 0 |

System: Plasmodium berghei
Assay: Antimalarial activity against Plasmodium berghei infected in Swiss Webster mouse assessed as mouse survival rate at 33 mg/kg administered once daily via oral gavage for 4 consecutive days beginning 1 hr after infection measured on day 9 post infection relative to control
Type: functional
Details: not given
Method in brief: as §1

| Compound | survival at 33 mg/kg [%] |
| --- | --- |
| Cc1c(Oc2cnc(C(=O)N3CC(O)(C4CC4)C3)cn2)ccc2c1B(O)OC2 | 100 |
| CCC1(O)CN(C(=O)c2cnc(Oc3ccc4c(c3C)B(O)OC4)cn2)C1 | 80 |

System: Plasmodium berghei
Assay: Antimalarial activity against Plasmodium berghei infected in Swiss Webster mouse assessed as mouse survival rate at 33 mg/kg administered once daily via oral gavage for 4 consecutive days beginning 1 hr after infection measured on day 10 post infection relative to control
Type: functional
Details: not given
Method in brief: as §1

| Compound | survival at 33 mg/kg [%] |
| --- | --- |
| Cc1c(Oc2cnc(C(=O)N3CC(O)(C4CC4)C3)cn2)ccc2c1B(O)OC2 | 40 |
| CCC1(O)CN(C(=O)c2cnc(Oc3ccc4c(c3C)B(O)OC4)cn2)C1 | 20 |

System: Plasmodium berghei
Assay: Antimalarial activity against Plasmodium berghei infected in Swiss Webster mouse assessed as mouse survival rate at 100 mg/kg administered once daily via oral gavage for 4 consecutive days beginning 1 hr after infection measured on day 11 post infection relative to control
Type: functional
Details: not given
Method in brief: as §2

| Compound | survival at 100 mg/kg [%] |
| --- | --- |
| Cc1c(Oc2cnc(C(=O)N3CC(O)(C4CC4)C3)cn2)ccc2c1B(O)OC2 | 100 |
| CCC1(O)CN(C(=O)c2cnc(Oc3ccc4c(c3C)B(O)OC4)cn2)C1 | 100 |

System: Plasmodium berghei
Assay: Antimalarial activity against Plasmodium berghei infected in Swiss Webster mouse assessed as mouse survival rate at 100 mg/kg administered once daily via oral gavage for 4 consecutive days beginning 1 hr after infection measured on day 12 post infection relative to control
Type: functional
Details: not given
Method in brief: as §2

| Compound | survival at 100 mg/kg [%] |
| --- | --- |
| Cc1c(Oc2cnc(C(=O)N3CC(O)(C4CC4)C3)cn2)ccc2c1B(O)OC2 | 100 |
| CCC1(O)CN(C(=O)c2cnc(Oc3ccc4c(c3C)B(O)OC4)cn2)C1 | 100 |

System: Plasmodium berghei
Assay: Antimalarial activity against Plasmodium berghei infected in Swiss Webster mouse assessed as mouse survival rate at 33 mg/kg administered once daily via oral gavage for 4 consecutive days beginning 1 hr after infection measured on day 12 post infection relative to control
Type: functional
Details: not given
Method in brief: as §1

| Compound | survival at 33 mg/kg [%] |
| --- | --- |
| Cc1c(Oc2cnc(C(=O)N3CC(O)(C4CC4)C3)cn2)ccc2c1B(O)OC2 | 40 |
| CCC1(O)CN(C(=O)c2cnc(Oc3ccc4c(c3C)B(O)OC4)cn2)C1 | 20 |

System: Plasmodium berghei
Assay: Antimalarial activity against Plasmodium berghei infected in Swiss Webster mouse assessed as mouse survival rate at 100 mg/kg administered once daily via oral gavage for 4 consecutive days beginning 1 hr after infection measured on day 13 post infection relative to control
Type: functional
Details: not given
Method in brief: as §2

| Compound | survival at 100 mg/kg [%] |
| --- | --- |
| Cc1c(Oc2cnc(C(=O)N3CC(O)(C4CC4)C3)cn2)ccc2c1B(O)OC2 | 100 |
| CCC1(O)CN(C(=O)c2cnc(Oc3ccc4c(c3C)B(O)OC4)cn2)C1 | 100 |

System: Plasmodium berghei
Assay: Antimalarial activity against Plasmodium berghei infected in Swiss Webster mouse assessed as mouse survival rate at 33 mg/kg administered once daily via oral gavage for 4 consecutive days beginning 1 hr after infection measured on day 13 post infection relative to control
Type: functional
Details: not given
Method in brief: as §1

| Compound | survival at 33 mg/kg [%] |
| --- | --- |
| Cc1c(Oc2cnc(C(=O)N3CC(O)(C4CC4)C3)cn2)ccc2c1B(O)OC2 | 40 |
| CCC1(O)CN(C(=O)c2cnc(Oc3ccc4c(c3C)B(O)OC4)cn2)C1 | 20 |

System: Plasmodium berghei
Assay: Antimalarial activity against Plasmodium berghei infected in Swiss Webster mouse assessed as mouse survival rate at 33 mg/kg administered once daily via oral gavage for 4 consecutive days beginning 1 hr after infection measured on day 14 post infection relative to control
Type: functional
Details: not given
Method in brief: as §1

| Compound | survival at 33 mg/kg [%] |
| --- | --- |
| Cc1c(Oc2cnc(C(=O)N3CC(O)(C4CC4)C3)cn2)ccc2c1B(O)OC2 | 0 |
| CCC1(O)CN(C(=O)c2cnc(Oc3ccc4c(c3C)B(O)OC4)cn2)C1 | 0 |

System: Plasmodium falciparum
Assay: Antimalarial activity against Plasmodium falciparum 3D7 0087/N9 infected in NOD/SCID IL2R gamma null mouse assessed as reduction in parasitemia administered once daily via oral gavage for 4 consecutive days measured on day 4 post infection
Type: functional
Details: 3D7 0087/N9, po, 96 h
Method in brief: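 Human-erythrocyte-engrafted NODscidIL2Rγnull mice carrying P. falciparum Pf3D70087/N9 in peripheral blood; compound given orally once daily for four consecutive days.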

| Compound | ED90 [mg/kg] |
| --- | --- |
| Cc1c(Oc2cnc(C(=O)N3CC(O)(C4CC4)C3)cn2)ccc2c1B(O)OC2 | < 5 |
| CCC1(O)CN(C(=O)c2cnc(Oc3ccc4c(c3C)B(O)OC4)cn2)C1 | 0.84 |
